Measured values from ChEMBL document CHEMBL3576833, “Design and Synthesis of Acetylenyl Benzamide Derivatives as Novel Glucokinase Activators for the Treatment of T2DM” (ACS Med Chem Lett, 2015).
Values after ≈ are worked out from the molar mass of the structure shown.

Experiments:
Hexokinase-4 = target: T1, Hexokinase-4 (Homo sapiens, UniProt P35557); assay: Activation of recombinant human pancreatic glucokinase using 10 mM glucose as substrate by G6PDH coupled assay
T1 sequence (P35557 whole entry): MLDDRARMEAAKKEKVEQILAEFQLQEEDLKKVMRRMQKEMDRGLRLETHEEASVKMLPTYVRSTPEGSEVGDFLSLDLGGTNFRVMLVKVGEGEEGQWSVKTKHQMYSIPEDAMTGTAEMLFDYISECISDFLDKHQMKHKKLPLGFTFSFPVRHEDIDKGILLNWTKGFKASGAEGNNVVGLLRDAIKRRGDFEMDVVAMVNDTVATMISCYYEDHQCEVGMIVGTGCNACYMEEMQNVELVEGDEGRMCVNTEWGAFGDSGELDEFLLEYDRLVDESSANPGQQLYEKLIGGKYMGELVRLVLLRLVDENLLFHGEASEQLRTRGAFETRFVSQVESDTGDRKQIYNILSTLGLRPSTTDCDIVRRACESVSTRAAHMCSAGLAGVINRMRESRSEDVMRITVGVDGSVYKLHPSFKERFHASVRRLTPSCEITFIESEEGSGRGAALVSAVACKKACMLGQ
Outline: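 Recombinant human pancreatic glucokinase, with glucose at 10 mM. Activity was read as the increase in GK enzyme activity. EC50, Vmax and S0.5 were derived from this. Values are means of triplicate runs.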

Mus musculus [1] = assay: Antidiabetic activity in C57BL/6 mouse assessed as reduction of blood glucose AUC at 50 mg/kg, po administered 30 mins prior to glucose challenge measured over 180 mins by OGTT relative to vehicle-treated control; format: functional; set-up: scale not given: the % may be the effect or the level left
Outline: (§1)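 Oral glucose tolerance test in C57BL/6J mice with oral dosing. Blood glucose was followed after the glucose challenge, and the result was expressed as the % reduction in blood glucose AUC.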

Mus musculus [2] = assay: Antidiabetic activity in C57BL/6 mouse assessed as reduction of blood glucose AUC at 30 mg/kg, po administered 30 mins prior to glucose challenge measured over 180 mins by OGTT relative to vehicle-treated control; format: functional; set-up: scale not given: the % may be the effect or the level left; outline: as §1
Mus musculus [3] = assay: Antidiabetic activity in C57BL/6J mouse assessed as blood glucose level at 30 mg/kg, po after 60 mins by fasted glucose tolerance test; format: functional
Outline: (§2)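 Fasted glucose tolerance test in C57BL/6J mice. Animals were fasted and dosed orally, with no glucose challenge. Blood glucose was measured at 60 min.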

Mus musculus [4] = assay: Toxicity in C57BL/6J mouse assessed as hypoglycemic effect at 30 mg/kg, po after 60 mins; format: organism-based; conditions: in vivo, 1 h; outline: as §2
[5] = Clearance in ICR mouse at 3 mg/kg, iv and 10 mg/kg, po; format: ADME, organism-based; conditions: in vivo
[6] = Volume of distribution at steady state in ICR mouse at 3 mg/kg, iv and 10 mg/kg, po; format: ADME, organism-based; conditions: in vivo, read-out: Vdss
[7] = Elimination half life in ICR mouse at 3 mg/kg, iv and 10 mg/kg, po; format: ADME, organism-based; conditions: in vivo, read-out: beta t1/2 (converted)
[8] = Oral bioavailability in ICR mouse at 10 mg/kg; format: ADME, organism-based; conditions: in vivo
[9] = Solubility of the compound at pH 7.4; format: physicochemical; conditions: buffer
[10] = Apparent permeability of the compound by PAMPA; format: physicochemical

EC50 (Hexokinase-4) [nM]	SMILES	Activity (Mus musculus [1]) [%]	further results
27	COC[C@H](C)Oc1cc(C#Cc2cccc(N)c2)cc(C(=O)Nc2ccn(C)n2)c1	52.1	Activity (Mus musculus [2]): 47.4%; Activity (Mus musculus [3]): >55 mg/dL; Activity (Mus musculus [4]): Non-toxic; clearance [5]: 43.2 mL/min/kg; Vd [6]: 1.44 L/kg; half-life [7]: 1.1 h; bioavailability [8]: 49%; solubility [9]: 22.2 µM (≈ 8.98 µg/mL); Papp [10]: 3.43 ×10⁻⁶ cm/s
39	COC[C@H](C)Oc1cc(C#Cc2cccc(O)c2)cc(C(=O)Nc2ccn(C)n2)c1		
37	COC[C@H](C)Oc1cc(C#Cc2cccc(N(C)C)c2)cc(C(=O)Nc2ccn(C)n2)c1	43.7	
39	COCCNc1cccc(C#Cc2cc(O[C@@H](C)COC)cc(C(=O)Nc3ccn(C)n3)c2)c1		Activity (Mus musculus [2]): 41%
53	COC[C@H](C)Oc1cc(C#Cc2cccc(OC(C)C)c2)cc(C(=O)Nc2ccn(C)n2)c1		
46	COC[C@H](C)Oc1cc(C#Cc2cccc(OCC#N)c2)cc(C(=O)Nc2ccn(C)n2)c1		
6	COC[C@H](C)Oc1cc(C#Cc2cccc(OCCN3CCCC3)c2)cc(C(=O)Nc2ccn(C)n2)c1	51.6	
7	COC[C@H](C)Oc1cc(C#Cc2cccc(OCCN3CCCCC3)c2)cc(C(=O)Nc2ccn(C)n2)c1	46	
16	COC[C@H](C)Oc1cc(C#Cc2cccc(OCCN3CCOCC3)c2)cc(C(=O)Nc2ccn(C)n2)c1		

More lines, now with the values behind:

SMILES	EC50 (Hexokinase-4) [nM]	Activity (Mus musculus [1]) [%]	further results
COCC#Cc1cc(O[C@@H](C)COC)cc(C(=O)Nc2ccn(C)n2)c1	1870		
COC[C@H](C)Oc1cc(C#CCOC2CCCCO2)cc(C(=O)Nc2ccn(C)n2)c1 (stereo not given in full)	6	44.7	
COC[C@H](C)Oc1cc(C#CCN(C)C)cc(C(=O)Nc2ccn(C)n2)c1	7700		
COC[C@H](C)Oc1cc(C#CCNc2ncccn2)cc(C(=O)Nc2ccn(C)n2)c1	301		
COC[C@H](C)Oc1cc(C#Cc2ccccc2OC)cc(C(=O)Nc2ccn(C)n2)c1	21		Activity (Mus musculus [2]): 49.1%
COC[C@H](C)Oc1cc(C#Cc2ccc3[nH]ccc3c2)cc(C(=O)Nc2ccn(C)n2)c1	12		
COC[C@H](C)Oc1cc(C#Cc2ccc3c(c2)OCO3)cc(C(=O)Nc2ccn(C)n2)c1	30		
COC[C@H](C)Oc1cc(C#Cc2ccc(N)cc2)cc(C(=O)Nc2ccn(C)n2)c1	34	53.5	
CCN(CC)c1cccc(C#Cc2cc(O[C@@H](C)COC)cc(C(=O)Nc3ccn(C)n3)c2)c1	163		
COC[C@H](C)Oc1cc(C#Cc2cccc(NCCN(C)C)c2)cc(C(=O)Nc2ccn(C)n2)c1	6		Activity (Mus musculus [2]): 56%
COC[C@H](C)Oc1cc(C#Cc2cccc(NCCN3CCCC3)c2)cc(C(=O)Nc2ccn(C)n2)c1	6	51.4	
COC[C@H](C)Oc1cc(C#Cc2cccc(NCCN3CCCCC3)c2)cc(C(=O)Nc2ccn(C)n2)c1	6	54	
COC[C@H](C)Oc1cc(C#Cc2cccc(NCCN3CCOCC3)c2)cc(C(=O)Nc2ccn(C)n2)c1	20	47.9	
COC[C@H](C)Oc1cc(C#Cc2cccc(NCCn3ccnc3C)c2)cc(C(=O)Nc2ccn(C)n2)c1	9		
N[C@@H](CC(=O)N1CCn2c(nnc2C(F)(F)F)C1)Cc1cc(F)c(F)cc1F [SITAGLIPTIN]			Activity (Mus musculus [2]): 22.6%
